Results from different studies.
Compare with care: the assays were run in different laboratories. pEC50, pIC50, pKd: −log10 of the molar value.
DHODH: Dihydroorotate dehydrogenase (quinone), mitochondrial (DHODH, Homo sapiens, UniProt Q02127)
SHMT2: Serine hydroxymethyltransferase, mitochondrial (SHMT2, Homo sapiens, UniProt P34897)
PIK3CG: Phosphatidylinositol 4,5-bisphosphate 3-kinase catalytic subunit gamma isoform (PIK3CG, Homo sapiens, UniProt P48736)
SCTR: Secretin receptor (SCTR, Homo sapiens, UniProt P47872)

Cc1c(C(=O)OC2CC2)nn(C)c1Cc1ccc(C(F)(F)F)nc1  pIC50 (DHODH; enzyme activity; inhibitor): < 4.00
NC(=O)c1cccc(C#CCN(CC[C@H](N)C(=O)O)C[C@H]2O[C@@H](n3cnc4c(N)ncnc43)[C@H](O)[C@@H]2O)c1  pKd (SHMT2; binding; MST): 4.18
O=C(/C=C/c1ccc(O)c(O)c1)O[C@@H]1C[C@](O)(C(=O)O)C[C@@H](O)[C@H]1O  pIC50 (Prostaglandin G/H synthase 2 (PTGS2, Homo sapiens, UniProt P35354); enzyme activity; inhibitor; fluorescence): 4.52
Cc1nc(N(C)c2ccc3c(c2)/C(=C/c2ccccc2Cl)C(=O)N3C)c2ccccc2n1  pIC50 (PIK3CG; enzyme activity; inhibitor; ADP detection): 6.98
CC1=NN(/C(=N/c2nnc(C)s2)Nc2ccc(C)c(C)c2)C(c2ccc(-c3ccccc3)cc2)S1 (centres unmarked)  pEC50 (SCTR; cAMP; agonist; TR-FRET): 6.15
Cc1nc(Nc2ccc3c(c2)/C(=C/c2ccccc2)C(=O)N3C)c2ccccc2n1  pIC50 (PIK3CG; enzyme activity; inhibitor; ADP detection): 6.95
Cn1nc2c(=O)n(C3CC3)nc(C3CC3)c2c1Cc1ccc(C(F)(F)F)c(F)c1  pIC50 (DHODH; enzyme activity; inhibitor): 5.64
CNC[C@H](O)c1cccc(O)c1  pEC50 (Alpha-1D adrenergic receptor (ADRA1D, Homo sapiens, UniProt P25100); calcium signal; agonist): 7.76
Cc1nc(Nc2ccc3c(c2)C(C)(C)C(=O)N3C)c2ccccc2n1  pIC50 (PIK3CG; enzyme activity; inhibitor; ADP detection): 6.41
Cc1noc(C)c1-c1cc(Cl)c(Nc2ccccc2C(=O)O)c(Cl)c1  pIC50 (DHODH; enzyme activity; inhibitor; absorbance): 5.85
CCn1cc(C)c2c(C(O)c3ccc(Cl)c(F)c3)n(C)nc2c1=O (centres unmarked)  pIC50 (DHODH; enzyme activity; inhibitor): < 4.00
COc1cc2ncnc(Nc3ccc4c(c3)/C(=C/c3ccccc3)C(=O)N4)c2cc1OC  pIC50 (PIK3CG; enzyme activity; inhibitor; ADP detection): 6.96
Cc1ccc(N/C(=N\c2nnc(C(C)(C)C)s2)N2N=C(C(C)(C)C)SC2c2cc(F)c(F)c(F)c2)cc1C (centres unmarked)  pEC50 (SCTR; cAMP; agonist; TR-FRET): < 4.30
CCn1ccc2c(Cc3ccc(C(F)(F)F)nc3)n(C)nc2c1=O  pIC50 (DHODH; enzyme activity; inhibitor; absorbance): < 4.00
CC(=O)N(CC#Cc1cccc(C(N)=O)c1)C[C@H]1C[C@@H](n2ccc3c(Cl)ncnc32)[C@H](O)[C@@H]1O  pKd (SHMT2; binding; MST): 5.68
Cc1nc(Nc2ccc3c(c2)C(C)(C)C(=O)N3)c2ccccc2n1  pIC50 (PIK3CG; enzyme activity; inhibitor; ADP detection): 6.87
CC1=NN(/C(=N\c2cccnc2)Nc2nnc(C)s2)C(c2ccc(C)cc2)S1 (centres unmarked)  pEC50 (SCTR; cAMP; agonist; TR-FRET): < 4.30
